Compound activity from PubChem BioAssay.
CHRM5 PAM: potentiates acetylcholine response at human M5 receptor | P08912 | CHO-K1 hM5, Fluo-8 calcium, ACh EC20 PAM; 0% = ACh EC20, 100% = ACh EC100 | activation, % at 3 µM | 0.3% of 360,000 active;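 active means activation above the run cutoff, the mean activation of all test compounds plus 3 SD, cut at about 18% in these data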
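System: CHO-K1 cell line with stable human muscarinic M5 receptor expression | Also added: EC20 acetylcholine as agonist stimulus | Compound: One concentration, 3 µM final (nominal) | Timing: Fluo-8 loading 80 min at 37 °C plus 30 min room temperature | Measured by: Fluo-8 calcium dye fluorescence, kinetic read | Read-out basis: % activation, ACh-normalized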
CHRM4 agonist: CHRM4 agonism in calcium assay; P08173; CHO-K1 hM4/Gqi5, Fluo-8 calcium fluorescence; vehicle 0%, full acetylcholine response 100%; activation, % at 3 µM; 0.14% of 360,000 active;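 active means activation above the run mean over all test wells plus 3 SD, cut at about 32% in these data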;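 further: peak over basal fluorescence ratio per well then scaled between controls; 0% = DMSO wells and 100% = acetylcholine at EC100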
Target sequence (P08173 whole entry, looked up): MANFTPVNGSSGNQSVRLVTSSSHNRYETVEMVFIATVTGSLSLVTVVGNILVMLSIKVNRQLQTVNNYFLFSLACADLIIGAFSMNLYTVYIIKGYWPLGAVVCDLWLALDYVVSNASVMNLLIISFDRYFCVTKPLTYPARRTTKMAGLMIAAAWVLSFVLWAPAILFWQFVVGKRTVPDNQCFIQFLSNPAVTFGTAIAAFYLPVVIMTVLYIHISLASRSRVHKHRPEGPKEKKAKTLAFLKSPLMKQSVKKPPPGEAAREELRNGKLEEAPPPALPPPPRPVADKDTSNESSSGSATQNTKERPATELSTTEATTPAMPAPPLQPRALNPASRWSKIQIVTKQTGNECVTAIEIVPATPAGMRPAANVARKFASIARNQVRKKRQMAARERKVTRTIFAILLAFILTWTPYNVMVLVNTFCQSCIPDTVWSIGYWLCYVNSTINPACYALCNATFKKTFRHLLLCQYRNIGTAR
CHRM4 antagonist: blocks acetylcholine activation of human M4 receptor; CHO-hM4 cells, ACh EC80, Fluo-8 calcium fluorescence; inhibition, % at 3 µM; 0.73% of 360,000 active;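 active means inhibition above its plate's cutoff, the mean inhibition of sample wells plus 3 SD, cut at about 27% in these data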;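 further: 0% = acetylcholine EC80 with DMSO and 100% = DMSO without agonist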
CHRM5 agonist: agonists of human muscarinic M5 receptor (CHRM5) | activation, % at 3 µM | P08912 | CHO-K1 hM5 cells, Fluo-8 calcium fluorescence; 0% DMSO wells, 100% maximal acetylcholine response | 0.19% of 360,000 active;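 active means activation above the run's mean over test compounds plus 3 SD, cut at about 23% in these data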;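 further: signal is peak over basal fluorescence ratio across the kinetic read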
M5 antag: antagonists of human muscarinic M5 receptor (CHRM5). P08912. CHO-hM5 cells, Fluo-8 calcium fluorescence, ACh EC80. inhibition, % at 3 µM. 0.59% of 360,000 active;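 active means inhibition above a per-plate cutoff, the mean of that plate's test compounds plus 3 SD, cut at about 27% in these data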;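 further: 0% = acetylcholine EC80 with DMSO and 100% = DMSO without agonist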
M4 PAM: potentiates acetylcholine response at human M4 receptor; P08173; CHO-K1 hM4/Gqi5, Fluo-8 calcium fluorescence, ACh EC20; 0% = ACh EC20, 100% = maximal ACh; activation, % at 3 µM; 0.4% of 360,000 active; AID 624126;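 active means activation above its plate's cutoff, the mean activation of sample wells plus 3 SD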
* = called active by the depositor; ! = a repeat was not active. Sampled rows, rich in hits. Any-hit rate of the full collection: about 1.8%.

SMILES	CHRM5 PAM	CHRM4 agonist	CHRM4 antagonist	CHRM5 agonist	M5 antag	M4 PAM
COC(=O)CCc1c(C)[nH]c(=S)[nH]c1=O	11.2	1.1	-2.8	0.2	-14.1	8.3
O=S(=O)(c1ccc(NC(=S)NCc2cccnc2)cc1)N1CCCCC1	-26.8	31.8	37.6*	1.9	18.4	-14.7
CC1CC(C)CN(C(=O)c2cc(S(=O)(=O)N3CCCCC3)ccc2Cl)C1 (stereo unspecified)	-2.7	0.8	-5.1	-1.4	2.1	-2.2
O=S(=O)(N[C@H](CO)c1ccccc1)c1ccc(Br)cc1F	-2.1	0.7	7.1	0.7	5.4	-3.6
COc1ccc(CCn2c(C3CCCCC3)nc3c(c(=O)c4ccccc4n3C)c2=O)cc1	-8.1	45.1*	1.1	9.6	8.2	-13.8
COc1ccc(NC(=O)CSc2nnc(Cc3cccs3)n2C)cc1	7.0	1.1	5.0	-2.4	0.0	2.2
CC(=O)Oc1ccc(C(=O)Nc2cccc3c2CCCC3)cc1	15.4	0.6	-7.3	7.4	-13.7	-7.4
Cc1cc(C)c(S(=O)(=O)Cc2ccccc2)c(OC(C)C)n1	5.0	0.9	10.4	-4.6	-9.8	-1.8
CN1CCC(=NNC(=O)C(=O)Nc2cccc(Br)c2)CC1	-15.4	1.3	-2.5	0.7	32.4*	0.1
O=C1CCCN1CCCNc1nc(NCc2ccccc2)nc2ccsc12	-21.9	144.6*	95.8*	84.9*	90.3*	-14.9
Cc1ccc(CSC(Nc2ccc(F)cc2)=C(C#N)C#N)cc1	-16.5	7.6	24.0	5.9	31.0*	-8.8
Cc1ccccc1CS(=O)(=O)c1nnc([C@H](CC(C)C)NC(=O)OC(C)(C)C)o1	5.3	1.6	28.2*	0.9	-0.8	-11.3
COCCNC(=O)CCC1CCN(Cc2ccc(-c3ccccc3)cc2)CC1	-29.3	0.9	56.9*	-24.0	6.8	-16.0
O=C(NNC(=O)c1ccc(Oc2cc(Cl)cc(Cl)c2)o1)c1ccccc1	-8.3	10.7	4.8	2.1	12.0	-20.8
C=CCn1c(SCC(=O)NCCc2ccccc2)nnc1C1CC1	-17.0	16.0	-7.3	-1.7	17.3	-3.0
Nc1c(C(=O)C2CC2)sc2nc(-c3ccccc3)cc(C(F)(F)F)c12	20.1*	1.7	-1.1	1.7	1.3	5.3
COC(=O)c1cn(-c2ccccc2)nc1-c1ccc(OC)c(OC)c1	19.2*	4.6	-23.6	6.0	11.9	5.3
CC1CCCN(CCC(=O)c2ccccc2)C1 (stereo unspecified)	-3.2	1.2	2.2	4.3	1.5	9.2
C(=C\c1ccccc1)/CN1CCN(C(c2cccc3ccccc23)c2nnnn2Cc2ccccc2)CC1 (stereo unspecified)	-22.2	2.5	6.5	-3.1	37.5*	-11.0
CCCCN1C(=O)C(C(=O)OCc2ccccc2)CC2=C1CCCC2=O (stereo unspecified)	-3.7	1.0	3.2	2.9	-2.6	-1.2
Cc1ccccc1OCCn1cc(C(=S)N2CCCC2)c2ccccc21	-15.2	0.5	-6.8	-6.1	-8.7	-2.8
COc1ccccc1OCC(=O)Nc1ccc(CSc2ccccc2)cc1C	49.1*	0.2	1.5	12.0	-0.2	7.2
CCNS(=O)(=O)c1ccc(CCC(=O)Nc2cc(Cl)ccc2Oc2ccccc2)cc1	-23.9	24.0	27.6*	-0.4	17.2	-11.7
COc1ccc(-c2noc(CN3CCCC(OCc4ccccn4)C3)n2)cc1 (stereo unspecified)	1.0	2.2	2.1	-0.8	-2.5	-11.7
C[C@H]1CN(c2ccccc2)C(=O)[C@@H]1CC(=O)Nc1ccccc1	-0.1	9.0	-10.8	3.4	4.1	2.2
SMILES	CHRM5 PAM	CHRM4 agonist	CHRM4 antagonist	CHRM5 agonist	M5 antag	M4 PAM
Cc1ccc(C)c(N2CCN(CCCNC(=O)Cn3cc4c(n3)CCCCC4)CC2)c1	-9.5	-2.6	100.2*	-0.8	3.7	-18.9
O=C(NC1CCCCCC1)c1ccc(Cl)c(S(=O)(=O)N2CCOCC2)c1	-10.5	3.8	-2.5	0.1	17.7	-6.7
CCNS(=O)(=O)c1ccc(CCC(=O)Nc2ccc(C(=O)OC)cc2)cc1	-2.1	4.2	-7.4	0.6	2.6	29.0*
COc1ccc(-c2cc(CNC(=O)CCl)on2)cc1	19.3*	2.6	-13.7	-0.5	-7.3	7.9
Cc1csc(-c2ccc3cc(Cl)cc(Cl)c3n2)n1	4.7	1.4	-11.5	-0.1	-13.5	20.9*
CCCCNc1c(-c2ccc(OC)c(SC(C)CC)c2)nc2cc(C)ccn12 (stereo unspecified)	-22.3	11.8	30.6*!	-4.2	8.1	-11.2
O=c1c2c(nc3nc(NCc4ccc(Cl)cc4)[nH]n13)CCC2	-6.1	-0.2	4.6	-1.8	-3.6	-8.8
C=CCN(c1ccccc1)S(=O)(=O)c1ccc(Cl)c(C(=O)OCC(=O)c2[nH]c(C)c(C(C)=O)c2C)c1	-19.4	5.9	26.6*	-2.8	17.4	-30.5
c1ccc(Nc2ccc3c4c(cccc24)CC3)cc1	-9.8	27.1	33.1*	26.8*	37.1*	-18.9
O=C1O[C@H]([C@@H](O)CO)C(O)=C1O	-20.4	8.8	-10.6	69.7*	-5.3	-0.8
CCCc1cc(=O)n2c([nH]c3ccccc32)c1C#N	-12.6	2.1	-4.1	30.7*	16.5	7.8
CC(C)CCNC(=O)c1cc2c(=O)[nH]c3ccccc3c2s1	11.9	8.7	19.1	-1.8	17.8	26.2*
COc1ccc(C2Nc3cc(OC)ccc3-n3cccc32)cc1 (stereo unspecified)	12.8	2.0	-19.1	1.6	4.2	17.4*
O=C(CN1CCCCC1)N1CCCc2ccccc21	-4.4	0.2	12.5	-5.7	8.4	-3.3
COCCNC(=O)C1(C)CCN(Cc2ccc3ccccc3c2Br)C1 (stereo unspecified)	-3.6	1.3	-8.4	-0.7	2.1	-1.0
O=C(CN1CCN(CCOCCO)CC1)N1c2ccccc2Sc2ccc(Cl)cc21	-32.8	1.4	34.1*	-13.5	2.1	-16.5
Cc1c(N=NC2=C(O)CC(C)(C)CC2=O)cc2c(c1[N+](=O)[O-])C(C)(C)CC2(C)C	23.1*	0.8	-5.9	3.6	-24.1	-3.6
CC(=O)NCC(=O)N(c1ccccc1)C1(C(=O)NC2CCCCC2)CCCCC1	20.2*	1.5	4.6	-2.8	-3.7	9.9
CC1(c2ccc(OC(F)F)cc2)NC(=O)N(CC(=O)Nc2ccccc2)C1=O (stereo unspecified)	-3.7	66.9*	16.6	43.6*	15.6	-14.1
CSc1ccccc1NS(=O)(=O)c1cccc2nonc12	2.2	0.1	2.3	-2.8	-6.5	3.0
